Source: ChEMBL document CHEMBL1140348, “5'-Homoneplanocin A inhibits hepatitis B and hepatitis C” (J Med Chem, 2005)
pEC50: −log10 of the molar value.

How the values were obtained:
Hepatitis B virus [1] = experiment: Selectivity index of intracellular intermediates as the ratio of CC50 and EC90; type: functional
Method in brief: (§1)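 The 2.2.15 HBV assay used nine daily doses. HBV DNA was measured by blot hybridization and toxicity by neutral red uptake, both 24 h after the last dose. The index is CC50/EC90, where EC90 is the 10-fold HBV DNA depression and CC50 the 2-fold dye-uptake depression versus untreated cultures.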

Hepatitis B virus [2] = experiment: Effective concentrations at which 10-fold depression of intracellular intermediates of HBV DNA was observed in 2.2.15 Cells; type: functional; settings: HepG2 2.2.15
Method in brief: (§2)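 Confluent 2.2.15 cells in RPMI1640 with 2% FBS got nine daily doses, with medium and compound refreshed daily; six cultures per concentration on two plates. HBV DNA was quantified by blot hybridization 24 h after the last dose. EC50 and EC90 are the 2-fold and 10-fold depression versus untreated cultures, from linear regression over two to four experiments.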

Hepatitis C virus [3] = experiment: Selectivity index as the ratio of CC50 and EC50; type: functional, Hepacivirus hominis
Method in brief: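 AVA5 cells (Huh7 carrying the BB7 subgenomic HCV replicon) were grown 3 days with G418, which was then withdrawn. Rapidly dividing cultures, three per concentration, were treated for 3 consecutive days with daily medium renewal. HCV RNA was measured by blot hybridization 24 h after the last dose, with neutral red uptake for toxicity. SI is CC50/EC50, each at 2-fold depression versus untreated cultures.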

[4] = Cytotoxic concentration against HCV replication in AVA5 cell culture; type: cell-based; settings: AVA5 cells
Method in brief: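 AVA5 replicon cells given compound daily for 3 days, without G418. Neutral red uptake (A510) read 24 h after last treatment. CC50 is the concentration giving 2-fold lower dye uptake vs untreated cultures, by linear regression on combined data from all treated cultures.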

Hepatitis B virus [5] = experiment: (§3) Effective concentrations at which […] depression of extracellular virion DNA (HBV) was observed in 2.2.15 Cells; type: functional; settings: HepG2 2.2.15; method in brief: as §2
Hepatitis B virus [6] = experiment: as §3; type: functional, organism-based; settings: HepG2 2.2.15
Method in brief: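 Confluent 2.2.15 cells in RPMI1640 with 2% FBS, given nine consecutive daily doses with daily medium change, six cultures per concentration on two plates. HBV DNA measured by quantitative blot hybridization 24 h after last dose. EC is the concentration giving 2-fold (EC50) or 10-fold (EC90) depression vs untreated, by linear regression, 2–4 experiments.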

Hepatitis B virus [7] = experiment: Selectivity index of virion as the ratio of CC50 and EC90; type: functional; method in brief: as §1
Hepatitis C virus [8] = experiment: Effective concentrations at which 10-fold depression of HCV RNA was observed in AVA5 cells (Huh 7 cells with subgenomic HCV replicon BB7I; type: functional, Hepacivirus hominis
Method in brief: (§4)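 AVA5 cells (Huh7 carrying subgenomic HCV replicon BB7), grown 3 days with G418, then treated without G418 for 3 consecutive days while rapidly dividing, 3 cultures per concentration, fresh compound daily. HCV RNA measured by quantitative blot hybridization 24 h after last dose. EC90 is the concentration giving 10-fold HCV RNA depression vs untreated, by linear regression.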

Hepatitis B virus [9] = experiment: Cytotoxic concentration against […] replication in 2.2.15 cell culture; type: functional; settings: HepG2 2.2.15
Hepatitis C virus [10] = experiment: Effective concentrations at which 2-fold depression of HCV RNA was observed in AVA5 cells (Huh 7 cells with subgenomic HCV replicon BB7); type: functional, organism-based, Hepacivirus hominis
Method in brief: as §4, with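 “EC50” for “EC90”, “2-fold” for “10-fold”, “regression on all treated cultures.” for “regression.”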

[11] = Cytotoxic concentration against HBV replication in 2.2.15 cell culture; type: cell-based, HepG2 2.2.15; settings: hepatitis b virus, 2.2.15 cells
Method in brief: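 Confluent 2.2.15 cells in RPMI1640 with 2% FBS received nine consecutive daily doses, with medium and compound renewed daily. Toxicity was read 24 h after the last dose as neutral red uptake (A510), with three cultures per concentration on plates seeded in parallel from the same cell stock. CC50 is the 2-fold depression of dye uptake versus untreated cultures, from linear regression.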

| Compound | SI (Hepatitis B virus [1]) | EC90 (Hepatitis B virus [2]) | SI (Hepatitis C virus [3]) | CC50 [4] | EC90 (Hepatitis B virus [5]) | pEC50 (Hepatitis B virus [6]) | SI (Hepatitis B virus [7]) | EC90 (Hepatitis C virus [8]) | CC50 (Hepatitis B virus [9]) | pEC50 (Hepatitis C virus [10]) | CC50 [11] |
| --- | --- | --- | --- | --- | --- | --- | --- | --- | --- | --- | --- |
| Nc1ncnc2c1ncn2[C@@H]1C=C(CCO)[C@@H](O)[C@H]1O | 45 | 27 µM | 30 | 216 µM | 7.7 µM | 6.28 | 158 | 31 µM | 1210 µM | 5.14 | – |
| Nc1ccn([C@@H]2CS[C@H](CO)O2)c(=O)n1 (single isomer, unassigned) [LAMIVUDINE] | 3877 | 0.69 µM | – | – | 0.17 µM | 7.22 | 11630 | – | – | – | 2680 µM |
| NC(=O)c1ncn([C@@H]2O[C@H](CO)[C@@H](O)[C@H]2O)n1 [RIBAVIRIN] | – | – | – | 71 µM | – | – | – | > 100 µM | – | < 4.00 | – |
